Reference: article PMC5647227 (ACS chemical neuroscience, 2017)
“Also recorded” adds a separate entry of the source.

Tests used:
hNK1 receptors [1] = molecular target: T1, hNK1 receptors (Homo sapiens, UniProt P25103); assay: Functional NK1 receptor assay; type: cell-based
MOP receptor [2] = molecular target: MOP receptor (Rattus norvegicus, UniProt P33535); assay: Opioid receptor binding, [3H]DAMGO displacement from rat brain membranes
DOP receptor [3] = molecular target: DOP receptor (Mus musculus, UniProt P32300); assay: Mouse vas deferens; type: biochemical
hNK1 receptors [4] = molecular target: T1, hNK1 receptors; assay: [3H]Substance-P competition binding assay, hNK1-CHO membranes
MOP receptor [5] = molecular target: MOP receptor (Cavia porcellus, UniProt A0ACM8Q262); assay: Guinea pig ileum; type: biochemical; conditions: read-out: GPI IC50; representative of MOP receptor activation
DOP receptor [6] = molecular target: DOP receptor (Rattus norvegicus, UniProt P33533); assay: Opioid receptor binding, [3H]DSLET displacement from rat brain membranes
CCI-exposed mice [7] = assay: Cold plate test, thermal hypersensitivity in neuropathic pain model; type: in vivo, mouse; conditions: i.t.
How it was run: (§1)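 CCI mice, unanesthetized, received test compound in water for injections intrathecally by lumbar puncture between L5 and L6, in a 5 μL volume. Doses ranged from about 0.1 to 10 nmol/animal. The cold plate was held at 2 °C and latency to hind-paw lift was timed, with a 30 s cutoff. Testing was done at 30, 90 and 180 min after dosing. Effect was expressed as % MPE.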

CCI-exposed mice [8] = assay: Von Frey test, tactile hypersensitivity in neuropathic pain model; type: in vivo, mouse; conditions: i.t.; for duration of effect, von Frey test: moderate dose ca. 1 nmol (1 μg)
How it was run: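 CCI mice, unanesthetized, received test compound in water for injections intrathecally by lumbar puncture between L5 and L6, in a 5 μL volume. Doses ranged from about 0.1 to 10 nmol/animal. Calibrated nylon monofilaments (0.6–6 g, 6 g cutoff) were applied in serial increments to the hind-paw plantar surface until paw withdrawal, shaking or licking. Testing was done at 30, 90 and 180 min after dosing. Effect was expressed as % MPE.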

CCI-exposed mice [9] = assay: Neuropathic pain model, von Frey and cold plate tests taken together; type: in vivo, mouse; conditions: i.t.; for relative analgesic efficacy among hybrids in neuropathic pain model: von Frey and cold plate tests
How it was run: as §1

naive mice = assay: Tail-flick test, acute pain after i.t. administration; type: in vivo, mouse; conditions: for duration of analgesic effect, tail-flick: 0.1 nmol; for analgesic effect in acute pain model: dose of 1 μg

Sequence of DOP receptor (Mus musculus, UniProt P32300) (P32300 whole entry): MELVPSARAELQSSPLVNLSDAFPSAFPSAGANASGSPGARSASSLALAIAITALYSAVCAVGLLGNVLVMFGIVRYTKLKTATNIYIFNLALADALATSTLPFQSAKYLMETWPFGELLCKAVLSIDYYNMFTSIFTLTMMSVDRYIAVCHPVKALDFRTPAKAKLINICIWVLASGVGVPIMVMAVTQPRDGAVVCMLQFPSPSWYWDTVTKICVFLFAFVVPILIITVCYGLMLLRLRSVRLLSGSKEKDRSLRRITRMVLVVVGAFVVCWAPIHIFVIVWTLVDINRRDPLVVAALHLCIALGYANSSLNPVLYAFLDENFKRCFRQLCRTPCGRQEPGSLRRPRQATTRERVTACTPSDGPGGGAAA
T1 sequence (P25103 whole entry): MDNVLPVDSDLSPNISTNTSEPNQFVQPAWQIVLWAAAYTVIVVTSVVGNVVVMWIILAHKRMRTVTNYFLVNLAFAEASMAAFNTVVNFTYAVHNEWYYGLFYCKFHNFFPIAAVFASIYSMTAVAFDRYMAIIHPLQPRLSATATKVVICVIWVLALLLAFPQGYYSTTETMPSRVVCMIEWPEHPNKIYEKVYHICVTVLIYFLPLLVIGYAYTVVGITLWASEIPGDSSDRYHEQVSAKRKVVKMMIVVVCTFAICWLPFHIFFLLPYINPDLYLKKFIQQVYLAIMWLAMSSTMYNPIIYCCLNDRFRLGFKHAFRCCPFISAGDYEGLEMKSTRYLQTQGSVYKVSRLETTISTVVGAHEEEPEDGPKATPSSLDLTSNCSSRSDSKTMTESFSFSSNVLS
Sequence of MOP receptor (Cavia porcellus, UniProt A0ACM8Q262) (A0ACM8Q262 1-400): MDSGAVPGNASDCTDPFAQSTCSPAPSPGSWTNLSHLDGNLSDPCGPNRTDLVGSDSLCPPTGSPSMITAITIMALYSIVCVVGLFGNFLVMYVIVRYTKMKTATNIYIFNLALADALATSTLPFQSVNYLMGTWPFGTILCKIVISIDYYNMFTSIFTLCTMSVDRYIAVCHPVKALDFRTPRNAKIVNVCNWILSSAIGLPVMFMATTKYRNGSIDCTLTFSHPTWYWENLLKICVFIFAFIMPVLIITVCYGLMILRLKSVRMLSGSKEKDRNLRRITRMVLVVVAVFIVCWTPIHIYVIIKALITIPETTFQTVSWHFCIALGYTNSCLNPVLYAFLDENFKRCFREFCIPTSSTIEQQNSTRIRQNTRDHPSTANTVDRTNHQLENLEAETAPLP
Sequence of DOP receptor (Rattus norvegicus, UniProt P33533) (P33533 whole entry): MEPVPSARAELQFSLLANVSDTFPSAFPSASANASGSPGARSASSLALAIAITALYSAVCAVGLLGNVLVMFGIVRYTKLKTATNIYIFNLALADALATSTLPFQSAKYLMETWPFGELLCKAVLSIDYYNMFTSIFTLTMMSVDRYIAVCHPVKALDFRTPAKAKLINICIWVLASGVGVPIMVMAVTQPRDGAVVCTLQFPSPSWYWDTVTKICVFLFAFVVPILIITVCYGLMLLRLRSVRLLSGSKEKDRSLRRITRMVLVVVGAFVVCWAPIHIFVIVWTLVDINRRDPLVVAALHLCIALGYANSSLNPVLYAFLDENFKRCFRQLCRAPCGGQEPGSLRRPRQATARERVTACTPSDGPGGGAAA
Sequence of MOP receptor (Rattus norvegicus, UniProt P33535) (P33535 whole entry): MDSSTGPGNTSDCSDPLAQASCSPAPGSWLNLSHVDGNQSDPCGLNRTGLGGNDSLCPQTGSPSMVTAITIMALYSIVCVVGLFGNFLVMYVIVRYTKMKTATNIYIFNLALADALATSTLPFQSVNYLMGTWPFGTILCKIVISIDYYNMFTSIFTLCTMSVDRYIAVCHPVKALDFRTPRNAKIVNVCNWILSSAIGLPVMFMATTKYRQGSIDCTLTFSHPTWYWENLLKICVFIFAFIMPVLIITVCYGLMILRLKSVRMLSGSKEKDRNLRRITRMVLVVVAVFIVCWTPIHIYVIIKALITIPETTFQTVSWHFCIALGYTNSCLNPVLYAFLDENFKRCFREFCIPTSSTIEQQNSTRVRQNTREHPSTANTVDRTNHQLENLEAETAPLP

Cc1cc(O)cc(C)c1C[C@H](N)C(=O)N[C@H](CCCNC(=N)N)C(=O)N[C@H]1Cc2ccccc2CN(CC(=O)N2Cc3ccccc3C2)C1=O [Compound 10, H-Dmt-D-Arg-Aba-Gly-isoindoline]
Kb (hNK1 receptors [1]): 692 µM | Ki (MOP receptor [2]): 0.06 nM | IC50 (DOP receptor [3]): 8 nM | Ki (hNK1 receptors [4]): 3500 nM | IC50 (MOP receptor [5]): 7.3 nM | Ki (DOP receptor [6]): 81 nM

Cc1cc(O)cc(C)c1C[C@H](N)C(=O)N[C@H](CCCNC(=N)N)C(=O)N[C@H]1Cc2ccccc2CN(CCC(=O)N(Cc2ccccc2)C2CC2)C1=O [Compound 7, H-Dmt-D-Arg-Aba-β-Ala-NcPr-Bn]
Kb (hNK1 receptors [1]): 6.31 µM | Ki (MOP receptor [2]): 2.7 nM | IC50 (DOP receptor [3]): 6.6 nM | Ki (hNK1 receptors [4]): 520 nM | IC50 (MOP receptor [5]): 19 nM | Ki (DOP receptor [6]): 66 nM

Cc1cc(O)cc(C)c1C[C@H](N)C(=O)N[C@H](CCCNC(=N)N)C(=O)N[C@H]1Cc2ccccc2CN(CC(=O)N(C)Cc2ccc3ccccc3c2)C1=O [Compound 13, H-Dmt-D-Arg-Aba-Gly-NMe-2′-methylenenaphthyl]
influence on response, cold plate test (CCI-exposed mice [7]; 0.1 nmol): did not significantly influence the response | effect at 180 min, cold plate test (CCI-exposed mice [7]; highest dose 10 nmol): provided an effect at 180 min after administration | Kb (hNK1 receptors [1]): 3.63 µM | Ki (MOP receptor [2]): 2.8 nM | IC50 (DOP receptor [3]): 10 nM | response threshold, von Frey test (CCI-exposed mice [8]; lowest tested dose 0.1 nmol): ca. 70 % MPE | duration of effect, von Frey test (CCI-exposed mice [8]): not observable 180 min after administration | Ki (hNK1 receptors [4]): 709 nM | relative analgesic efficacy among hybrids in neuropathic pain model (CCI-exposed mice [9]): most efficient analgesic in both tests | duration of analgesic effect, tail-flick (naive mice): up to 180 min after administration | analgesic effect, tail-flick (naive mice; doses raised up to ca. 10 nmol): 60–70 % MPE | effect in attenuating acute pain (naive mice; measured at three time points after administration): ~ 60 % MPE | IC50 (MOP receptor [5]): 3 nM | Ki (DOP receptor [6]): 228 nM

H-Dmt-D-Arg-Aba-Gly-NH2 [Compound 1]
analgesic effect, von Frey test (CCI-exposed mice [8]; at 30 min): ca. 40 % MPE | analgesic effect, von Frey test (CCI-exposed mice [8]; maximum over doses): ≤ 40 % MPE | lowest dose raising latency of response to thermal stimuli, tail-flick (naive mice): 0.0013 nmol | analgesic effect in acute pain model (naive mice): ~100 % MPE | analgesic effect in acute pain model (naive mice; at 180 min after administration): > 80 % MPE | analgesic effect, tail-flick (naive mice; highest dose tested 1.3 nmol, lasting up to 180 min): ~100 % MPE | lowest efficacious dose in acute pain model (naive mice; p < 0.05 vs vehicle): 0.001 nmol/5 μL/animal

Cc1cc(O)cc(C)c1C[C@H](N)C(=O)N[C@H](CCCNC(=N)N)C(=O)N[C@H]1Cc2ccccc2CN(CC(=O)N(Cc2ccccc2)C2CC2)C1=O [Compound 8, H-Dmt-D-Arg-Aba-Gly-NcPr-Bn]
Kb (hNK1 receptors [1]): 3.16 µM | Ki (MOP receptor [2]): 0.3 nM | IC50 (DOP receptor [3]): 11.2 nM | Ki (hNK1 receptors [4]): 95 nM | IC50 (MOP receptor [5]): 10 nM | Ki (DOP receptor [6]): 68 nM

H-Dmt-D-Arg-Aba-Gly-NMe-3′,5′-(CF3)2-Bn [Compound 3, reference compound]
response latency / alleviation of hypersensitivity in neuropathic pain model (CCI-exposed mice [9]; test not specified or both tests): ca. 60 % MPE | tail-flick effect compared with parent compound (naive mice): weaker than its parent compound

H-Dmt-D-Arg-Aba-β-Ala-NH2 [Compound 2]
analgesic effect, cold plate test (CCI-exposed mice [7]; maximum over doses): no more than 20 % MPE | influence on response threshold, von Frey test (CCI-exposed mice [8]): no influence on the response threshold; also recorded: not efficacious at all | analgesic effect, tail-flick (naive mice; highest dose tested 1 nmol): ≤ 80 % MPE

Cc1cc(O)cc(C)c1C[C@H](N)C(=O)N[C@H](CCCNC(=N)N)C(=O)N[C@H]1Cc2ccccc2CN(CCC(=O)N(Cc2cc(C(F)(F)F)cc(C(F)(F)F)c2)C2CC2)C1=O [Compound 6, H-Dmt-D-Arg-Aba-β-Ala-NcPr-3′,5′-(CF3)2-Bn]
Kb (hNK1 receptors [1]): 4.37 µM | Ki (MOP receptor [2]): 47 nM | IC50 (DOP receptor [3]): 16 nM | Ki (hNK1 receptors [4]): 735 nM | IC50 (MOP receptor [5]): 18 nM | Ki (DOP receptor [6]): 190 nM

COc1ccccc1CN(C)C(=O)CN1Cc2ccccc2C[C@H](NC(=O)[C@@H](CCCNC(=N)N)NC(=O)[C@@H](N)Cc2c(C)cc(O)cc2C)C1=O [Compound 11, H-Dmt-D-Arg-Aba-Gly-NMe-2′-OMe-Bn]
Kb (hNK1 receptors [1]): 14.5 µM | Ki (MOP receptor [2]): 0.9 nM | IC50 (DOP receptor [3]): 2.4 nM | Ki (hNK1 receptors [4]): 501 nM | IC50 (MOP receptor [5]): 5 nM | Ki (DOP receptor [6]): 26 nM

Cc1cc(O)cc(C)c1C[C@H](N)C(=O)N[C@H](CCCNC(=N)N)C(=O)N[C@H]1Cc2ccccc2CN(CCC(=O)N(C)Cc2ccc3ccccc3c2)C1=O [Compound 12, H-Dmt-D-Arg-Aba-β-Ala-NMe-2′-methylenenaphthyl]
Kb (hNK1 receptors [1]): 0.0977 µM | Ki (MOP receptor [2]): 0.4 nM | IC50 (DOP receptor [3]): 4 nM | duration of effect, von Frey test (CCI-exposed mice [8]): not observable 180 min after administration | Ki (hNK1 receptors [4]): 612 nM | relative analgesic efficacy among hybrids in neuropathic pain model (CCI-exposed mice [9]): weaker in both tests | duration of analgesic effect, tail-flick (naive mice): up to 180 min after administration | analgesic effect, tail-flick (naive mice; doses raised up to ca. 10 nmol): 60–70 % MPE | IC50 (MOP receptor [5]): 9 nM | Ki (DOP receptor [6]): 44 nM

Cc1cc(O)cc(C)c1C[C@H](N)C(=O)N[C@H](CCCNC(=N)N)C(=O)N[C@H]1Cc2ccccc2CN(CCC(=O)N2Cc3ccccc3C2)C1=O [Compound 9, H-Dmt-D-Arg-Aba-β-Ala-isoindoline]
Ki (MOP receptor [2]): 0.2 nM | IC50 (DOP receptor [3]): 2.1 nM | Ki (hNK1 receptors [4]): > 10000 nM | IC50 (MOP receptor [5]): 5 nM | Ki (DOP receptor [6]): 16 nM
